The structures appear in SMILES notation.

The IC50 is the concentration at which inhibition is half-maximal. As a reminder, the ED50 is the dose that gives a 50% effect, or the effect in half of the subjects. One may read the inhibition in vivo as the drop in the measured response relative to a control, in per cent.

The target of test [1] is T1, Prostaglandin G/H synthase 1 (Ovis aries, UniProt P05979).
T1 sequence (P05979 whole entry): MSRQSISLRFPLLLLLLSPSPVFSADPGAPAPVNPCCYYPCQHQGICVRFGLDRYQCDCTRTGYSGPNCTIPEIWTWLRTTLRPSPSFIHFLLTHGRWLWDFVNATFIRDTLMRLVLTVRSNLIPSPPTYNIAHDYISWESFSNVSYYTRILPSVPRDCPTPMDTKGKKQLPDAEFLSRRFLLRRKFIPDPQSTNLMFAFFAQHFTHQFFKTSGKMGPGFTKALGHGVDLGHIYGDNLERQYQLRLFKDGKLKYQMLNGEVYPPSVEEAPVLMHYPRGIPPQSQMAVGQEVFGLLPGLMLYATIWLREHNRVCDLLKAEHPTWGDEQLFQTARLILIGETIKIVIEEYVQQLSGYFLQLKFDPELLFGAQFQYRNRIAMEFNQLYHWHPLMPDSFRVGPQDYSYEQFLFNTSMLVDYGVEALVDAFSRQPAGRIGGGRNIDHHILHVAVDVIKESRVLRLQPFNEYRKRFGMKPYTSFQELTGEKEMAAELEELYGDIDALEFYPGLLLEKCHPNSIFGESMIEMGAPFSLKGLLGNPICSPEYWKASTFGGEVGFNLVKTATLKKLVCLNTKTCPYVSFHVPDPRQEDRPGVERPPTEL
The experiment in a line: Inhibition of ovine COX1 by enzyme immuno assay.

The subject of test [2] is Rattus norvegicus. The experiment in a line: Antiinflammatory activity in ip dosed rat assessed as inhibition of carrageenan-induced foot paw edema measured after 2 hrs. Format: functional.
The subject of test [3] is Rattus norvegicus. The experiment in a line: Antiinflammatory activity in rat assessed as inhibition of carrageenan-induced foot paw edema at 200 mg/kg, ip measured after 2 hrs. As to conditions: route intraperitoneal. Format: functional. Summed up: (§1)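 Edema was induced in the rat paw with carrageenan. The read-out was percent reduction of edema at 2 h for each single dose. Test doses were 100 and 200 mg/kg. The reference agent was given at 50 and 100 mg/kg ip.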
For orientation: In the carrageenan paw model, swelling and tenderness develop within hours.

In test [4] the test system is Rattus norvegicus. The test can be described thus: Antiinflammatory activity in rat assessed as inhibition of carrageenan-induced foot paw edema at 100 mg/kg, ip measured after 2 hrs. Format: functional. As to conditions: route intraperitoneal. Summed up: as §1
The subject of test [5] is Rattus norvegicus. The test can be described thus: Antiinflammatory activity in rat assessed as inhibition of carrageenan-induced foot paw edema at 50 mg/kg, ip measured after 2 hrs. As to conditions: route intraperitoneal. Format: functional. In outline: as §1

`O=C(/C(=C/c1ccccc1O)C(=O)C(F)(F)F)c1ccc(Cl)cc1` gave an IC50 in test [1] greater than 50 µM.
As for `O=C(/C(=C/c1ccc(O)cc1)C(=O)C(F)(F)F)c1ccc(Cl)cc1`, in the test on Rattus norvegicus [2], the ED50 is 366 µmol/kg. In the test on Rattus norvegicus [3], the inhibition in vivo at 200 mg/kg is 78.9%. The IC50 in test [1] is greater than 50 µM. For the same compound, the inhibition in vivo at 100 mg/kg with Rattus norvegicus [4] was 39.2%.
For `COc1ccc(/C=C(/C(=O)c2ccc(Cl)cc2)C(=O)C(F)(F)F)cc1`, in that order: 528 µmol/kg, 52.4%, greater than 50 µM and 26.3%.
Turning to `COc1ccc(/C=C(/C(=O)c2ccc(Cl)cc2)C(=O)C(F)(F)F)cc1OC`, the ED50 in the test with Rattus norvegicus [2] turned out to be 321 µmol/kg. The inhibition in vivo at 200 mg/kg in the test with Rattus norvegicus [3] is 80.2%. The compound further registered an IC50 in test [1] greater than 50 µM. The inhibition in vivo at 100 mg/kg in the test on Rattus norvegicus [4] is 38.7%.
For `O=C(/C(=C/c1cccc([N+](=O)[O-])c1)C(=O)C(F)(F)F)c1ccc(Cl)cc1`, in that order: 343 µmol/kg, 80%, greater than 50 µM and 37.9%.
`O=C(/C(=C/c1ccco1)C(=O)C(F)(F)F)c1ccc(Cl)cc1` yielded an IC50 in test [1] greater than 50 µM.
Compound `Oc1ccccc1/C=C1\C(c2ccc(Cl)cc2)=NN=C1C(F)(F)F` had an IC50 in test [1] greater than 50 µM.
`Oc1ccc(/C=C2\C(c3ccc(Cl)cc3)=NN=C2C(F)(F)F)cc1`: the ED50 with Rattus norvegicus [2] was 370 µmol/kg. Besides, the inhibition in vivo at 200 mg/kg in the test on Rattus norvegicus [3] stood at 81.4%. The compound further yielded an IC50 in test [1] greater than 50 µM. In addition, the inhibition in vivo at 100 mg/kg in the test with Rattus norvegicus [4] worked out at 35.3%.
For `COc1ccc(/C=C2\C(c3ccc(Cl)cc3)=NN=C2C(F)(F)F)cc1`, in that order: 405 µmol/kg, 69.1%, greater than 50 µM and 33.4%.
Taken in the same sequence, the figures for `COc1ccc(/C=C2\C(c3ccc(Cl)cc3)=NN=C2C(F)(F)F)cc1OC` were 298 µmol/kg, 88.7%, greater than 50 µM and 42%.
For `O=[N+]([O-])c1cccc(/C=C2\C(c3ccc(Cl)cc3)=NN=C2C(F)(F)F)c1`, in that order: 318 µmol/kg, 84.5%, greater than 50 µM and 37.6%.
In turn, `FC(F)(F)C1=NN=C(c2ccc(Cl)cc2)/C1=C\c1ccco1` registered an IC50 in test [1] greater than 50 µM.
In the case of `FC(F)(F)c1[nH]nc(-c2ccc(Cl)cc2)c1Cc1ccccc1`, the IC50 in test [1] is greater than 50 µM.
Consider `FC(F)(F)c1nn(-c2ccccc2)c(-c2ccc(Cl)cc2)c1/C=N/c1ccc(Br)cc1`, for which, in the test on Rattus norvegicus [2], the ED50 came out at 335 µmol/kg. In the test on Rattus norvegicus [3], the inhibition in vivo at 200 mg/kg stood at 61.1%. The compound further showed an IC50 in test [1] greater than 50 µM. Also, the inhibition in vivo at 100 mg/kg with Rattus norvegicus [4] was 25.2%.
Compound `FC(F)(F)c1nn(-c2ccccc2)c(-c2ccc(Cl)cc2)c1/C=N/c1ccccc1Cl` registered an IC50 in test [1] greater than 50 µM.
For `O=[N+]([O-])c1ccc(/N=C/c2c(C(F)(F)F)nn(-c3ccccc3)c2-c2ccc(Cl)cc2)cc1`, the ED50 in the test on Rattus norvegicus [2] worked out at 243 µmol/kg. In addition, the inhibition in vivo at 200 mg/kg with Rattus norvegicus [3] was 86.7%. The same compound returned an IC50 in test [1] greater than 50 µM. Besides, in the test with Rattus norvegicus [4], the inhibition in vivo at 100 mg/kg was determined as 43.7%.
As for `FC(F)(F)c1cc(/N=C/c2c(C(F)(F)F)nn(-c3ccccc3)c2-c2ccc(Cl)cc2)cc(C(F)(F)F)c1`, the ED50 in the test with Rattus norvegicus [2] amounted to 170 µmol/kg. In addition, in the test with Rattus norvegicus [3], the inhibition in vivo at 200 mg/kg was determined as 89.3%. This compound had an IC50 in test [1] greater than 50 µM. In addition, in the test with Rattus norvegicus [4], the inhibition in vivo at 100 mg/kg was determined as 52%.
Turning to `N#CC(C#N)=Cc1c(C(F)(F)F)nn(-c2ccccc2)c1-c1ccc(Cl)cc1`, the IC50 in test [1] was greater than 50 µM.
Take `O=C1Nc2ccc(F)cc2C12CC(c1ccc(Br)cc1)=NN2` (centres undefined): the IC50 in test [1] was greater than 50 µM.
Still for that read-out and setting: under `Cc1ccc(C2=NNC3(C2)C(=O)Nc2ccc(F)cc23)cc1` (centres undefined) stands greater than 50 µM.
For `Cc1ccc(-c2cc(C(F)(F)F)nn2-c2ccc(S(N)(=O)=O)cc2)cc1` [CELECOXIB], in the test with Rattus norvegicus [2], the ED50 was 185 µmol/kg. Further, in the test on Rattus norvegicus [5], the inhibition in vivo at 50 mg/kg is 57%. In addition, the inhibition in vivo at 100 mg/kg in the test on Rattus norvegicus [4] was found to be 83%.
Taken in the same sequence, the figures for `O=C(O)Cc1ccccc1Nc1c(Cl)cccc1Cl` [DICLOFENAC SODIUM] were 198 µmol/kg, 48.7% and 87.3%.
